Results taken from ChEMBL document CHEMBL4261484, “Design, synthesis and anticonvulsant-analgesic activity of new N-[(phenoxy)alkyl]- and N-[(phenoxy)ethoxyethyl]aminoalkanols” (Medchemcomm, 2017).
Active and inactive are the calls of the source.

Tests used:
Mus musculus [1] = test: Anticonvulsant activity in mouse assessed as increase in electroconvulsive threshold at 2.5 mg/kg, ip by maximal electroshock seizure threshold test relative to control; format: functional
[2] = Neurotoxicity in ip dosed mouse assessed as motor impairment measured for one min by rotarod test; format: toxicity, organism-based; conditions: in vivo
Procedure, shortened: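 Mice trained on an accelerating rotarod, then tested at least 24 h later after ip pretreatment, on a rod turning at 10 rpm. Neurotoxicity was scored as failure to stay on the rod for one minute. Read-out is mice impaired over mice tested.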

Mus musculus [3] = test: Anticonvulsant activity in mouse assessed as current strength required to induce tonic hind-limb extension in 50% of the animals at 2.5 mg/kg, ip by maximal electroshock seizure threshold test (reference value: 6.05 to 8.13 mA); format: functional
[4] = Protection index, ratio of TD50 for neurotoxicity in ip dosed mouse by rotarod test to ED50 for anticonvulsant activity in mouse by maximal electroshock seizure test; format: toxicity, organism-based; conditions: in vivo, read-out: Ratio TD50/ED50
Mus musculus [5] = test: Anticonvulsant activity in mouse assessed as increase in electroconvulsive threshold at 10 mg/kg, ip by maximal electroshock seizure threshold test relative to control; format: functional
[6] = Neurotoxicity in ip dosed mouse assessed as motor impairment measured after 15 mins by rotarod test; conditions: in vivo
Mus musculus [7] = test: Anticonvulsant activity in mouse assessed as current strength required to induce tonic hind-limb extension in 50% of the animals at 10 mg/kg, ip by maximal electroshock seizure threshold test (reference value: 6.05 to 8.13 mA); format: functional
Mus musculus [8] = test: Anticonvulsant activity in mouse assessed as protection against subcutaneous pentylenetetrazole-induced seizures at 50 mg/kg, ip measured for 30 mins post pentylenetetrazole challenge at 0.5 hrs after compound dosing relative to control; format: functional
Mus musculus [9] = test: Anticonvulsant activity in mouse assessed as protection against subcutaneous pentylenetetrazole-induced seizures by measuring latency time of tonic seizures at 100 mg/kg, ip measured for 30 mins post pentylenetetrazole challenge at 0.5 hrs after compound dosing (reference value: 562.8 to 614.9 secs); format: functional
Mus musculus [10] = test: Anticonvulsant activity in mouse assessed as protection against subcutaneous pentylenetetrazole-induced seizures at 100 mg/kg, ip measured for 30 mins post pentylenetetrazole challenge at 0.5 hrs after compound dosing relative to control; format: functional
Mus musculus [11] = test: Anticonvulsant activity in mouse assessed as current strength required to induce tonic hind-limb extension in 50% of the animals at 20 mg/kg, ip by maximal electroshock seizure threshold test (reference value: 6.05 to 8.13 mA); format: functional
Mus musculus [12] = test: Neurotoxicity in mouse assessed as motor impairment by measuring loss of coordination at 33 mg/kg, ip measured for 60 secs by chimney test relative to control; format: toxicity, organism-based; conditions: in vivo, 1 min
Procedure, shortened: (§1)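 Mice dosed ip; trained, selected animals placed in a horizontal tube 25 cm long and 2.5 cm in diameter, then tube reversed so mice must climb out backward. Read-outs: escape time (s) ± SEM and % animals losing coordination versus control. Unpaired t test.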

Mus musculus [13] = test: Toxicity in mouse assessed as effect on spontaneous activity at 33 mg/kg, ip measured for 30 mins by photoresistor actometer relative to control; format: organism-based; conditions: in vivo, 0.5 h
Procedure, shortened: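 Mice dosed ip; locomotor activity by photoresistor actometers counting light-beam interruptions. Each mouse was habituated 30 min in a cage, then crossings were counted over a 30 min session. Data are mean ± SEM and % change vs control; unpaired t test.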

Mus musculus [14] = test: Toxicity in mouse at 100 mg/kg, ip measured during maximal electroshock seizure test; format: organism-based; conditions: in vivo
Mus musculus [15] = test: Anticonvulsant activity in mouse assessed as protection against subcutaneous pentylenetetrazole-induced seizures by measuring latency time of tonic seizures at 80 mg/kg, ip measured for 30 mins post pentylenetetrazole challenge at 0.5 hrs after compound dosing (reference value: 562.8 to 614.9 secs); format: functional
Mus musculus [16] = test: Anticonvulsant activity in ip dosed mouse assessed as protection against maximal electroshock-induced seizures; format: functional
Procedure, shortened: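 Mice were dosed ip. Maximal seizures were induced by auricular electrodes (25 mA, 500 V, 50 Hz, 0.2 s). Absence of hind-limb tonic extension counted as protection. […] Motor impairment was scored on a 10 rpm rotarod, giving TD50 the same way.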

Mus musculus [17] = test: Analgesic activity in mouse assessed as decrease in time of paw licking during phase 2 at 33 mg/kg, ip measured for 15 to 30 mins by formalin test relative to control; format: functional; parameters: scale not given: the % may be the effect or the level left
Procedure, shortened: (§2)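 Formalin test in mice: 20 μL of 5% formalin injected intraplantarly into the right hind paw. Each mouse was observed alone in a glass beaker for 30 min. Time (s) spent licking or biting the injected paw was recorded at 0–5 min (acute phase) and 15–30 min (inflammatory phase).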

Mus musculus [18] = test: Neurotoxicity in mouse assessed as motor impairment by measuring time of escaping from chimney at 33 mg/kg, ip measured for 60 secs (reference value: 8.87 +/- 1.79 secs); format: toxicity, organism-based; conditions: in vivo, 1 min; procedure, shortened: as §1
Mus musculus [19] = test: Anticonvulsant activity in mouse assessed as protection against subcutaneous pentylenetetrazole-induced seizures at 80 mg/kg, ip measured for 30 mins post pentylenetetrazole challenge at 0.5 hrs after compound dosing relative to control; format: functional
Mus musculus [20] = test: Anticonvulsant activity in mouse assessed as protection against maximal electroshock-induced seizures at 100 mg/kg, ip; format: functional, organism-based
Procedure, shortened: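 Mice dosed ip; maximal seizures induced by auricular electroshock (25 mA, 500 V, 50 Hz, 0.2 s). Endpoint: hind-limb tonic extension; animals without it scored protected. Read-out is number protected over number tested.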

Mus musculus [21] = test: Analgesic activity in mouse assessed as decrease in time of paw licking during phase 1 at 33 mg/kg, ip measured for 5 mins by formalin test relative to control; format: functional; parameters: scale not given: the % may be the effect or the level left; procedure, shortened: as §2
Mus musculus [22] = test: Toxicity in mouse at 60 mg/kg, ip measured during maximal electroshock seizure test; format: organism-based; conditions: in vivo
Mus musculus [23] = test: Anticonvulsant activity in mouse assessed as increase in electroconvulsive threshold at 20 mg/kg, ip by maximal electroshock seizure threshold test relative to control; format: functional

Compound `O=C1NC(=O)C(c2ccccc2)(c2ccccc2)N1` [PHENYTOIN] has an Activity (Mus musculus [1]) of 23.31%, a TD50 at 1 min [2] of 68.7 mg/kg and an Activity (Mus musculus [3]) of 7.46 mA. It also gave a selectivity ratio [4] of 10.3.

With `COC[C@@H](NC(C)=O)C(=O)NCc1ccccc1` [LACOSAMIDE] the Activity (Mus musculus [5]) was >413.22%, the TD50 at 0.25 h [6] was 42.5 mg/kg and the Activity (Mus musculus [7]) was >25 mA.

`CCC1(C)CC(=O)NC1=O` (stereo not given) [ETHOSUXIMIDE] showed an Activity (Mus musculus [8]) of 123.94%, a Time (Mus musculus [9]) of 1470 s and an Activity (Mus musculus [10]) of 139.06%.

`Cc1cccc(OCCOCCN[C@H]2CCCC[C@@H]2O)c1C` (racemic) showed a TD50 at 1 min [2] of 47.4 mg/kg, an Activity (Mus musculus [11]) of 7.01 mA and an Activity (Mus musculus [12]) of 0%. For the same compound, the Activity (Mus musculus [13]) was 3.42%, the Activity (Mus musculus [14]) was “Non-Toxic” and the Time (Mus musculus [15]) was 596 s. It also gave an ED50 (Mus musculus [16]) of 32.9 mg/kg, an Activity (Mus musculus [17]) of 70.13% and a Time (Mus musculus [18]) of 4.13 s. The Activity (Mus musculus [19]) was 2.05%, the Activity (Mus musculus [20]) was “Active” and the selectivity ratio [4] was 1.44. For the same compound, the Activity (Mus musculus [21]) was 25.47%, the Activity (Mus musculus [22]) was “Non-Toxic” and the Activity (Mus musculus [23]) was “inactive”.
